Screening results as filed in PubChem.
Only a selection was taken, and hits are over-represented in it overall.
N-glyco inh = N-linked glycosylation inhibition; reporter increase, % at 12.5 µM; 360,000 tested, 0.23% active; D54 ERlucT glycosylation luciferase reporter, 24 h; percent of 100 nM tunicamycin response;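 active means mean luciferase reporter signal, scaled so untreated is 0 and the glycosylation-blocking control 100, at or above a set limit in every replicate; inconclusive means mean reaches the limit but not every replicate does; inactive means mean below the limit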;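 further: luciferase carries N-glycosylation sites so blocking glycosylation raises the light; 0% = median of neutral control wells and 100% = median of 100 nM tunicamycin wells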
ALR H2O2 inh = inhibitors of human sulfhydryl oxidase ALR; P55789; purified ALR, DTT oxidation, H2O2 HRP-luminol luminescence; inhibition, % (concentration not given with the values); 290,000 tested, 3.8% active; AID 485317;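 active means mean replicate inhibition above about 79%, with every replicate also reaching it, limit read from the data; inconclusive means only one of the two criteria met; inactive means mean below limit and not every replicate reaching it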
Target sequence (P55789 whole entry, looked up): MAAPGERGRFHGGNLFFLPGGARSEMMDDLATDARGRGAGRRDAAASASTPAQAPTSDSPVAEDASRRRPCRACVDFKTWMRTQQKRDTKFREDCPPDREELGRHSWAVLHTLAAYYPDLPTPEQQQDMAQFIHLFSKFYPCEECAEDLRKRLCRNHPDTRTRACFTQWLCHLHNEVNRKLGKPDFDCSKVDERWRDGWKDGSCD
T cell HTS = T cell immune modulation candidate; 2C CD8+ T cell-vesicle binding, flow cytometry; hits give low values; response (vesicle binding), % at 7 µM; 330,000 tested, 0.068% active; AID 2052;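 active means response, share of CD8 T cells binding vesicles, and their 90th percentile fluorescence all below set limits, cut at about 80% in these data, passing the limit was not always enough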;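 further: values below 100% mean blocked vesicle binding to the CD8+ T cells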
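material = purified 2C TCR transgenic mouse naive CD8+ T cells | controls = Unloaded micro-vesicles (low), QL9 vesicles with 0.7% DMSO (high) | detection = cytometric PE anti-B7-1 and Alexa647 anti-CD8 signals after 1% paraformaldehyde fixation | incubation = binding step 1.5 h, 37 °C, antibody labelling 20 min, ice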
Starred values were filed as active, the others as inactive; i = inactive; u = inconclusive; x = no result given.

SMILES | N-glyco inh | ALR H2O2 inh | T cell HTS
COc1ccc(/C=N/NC(=O)c2cc(C)oc2C)cc1OC | 2 | -10 | 373
COc1cc([C@H]2Oc3cc([C@H]4Oc5cc(O)cc(O)c5C(=O)[C@@H]4O)ccc3O[C@@H]2CO)ccc1O | -1 | 99* | 692
O=C(CSc1nc2ccccc2c(=O)n1-c1ccc(OC(F)F)cc1)NC1CC1 | 0 | -1 | 359
O=C(Nc1ccc(F)cc1)c1cccnn1 | -2 | -3 | 198
O=C1c2ccccc2S(=O)(=O)c2cc(N3CCc4ccccc4C3)ccc21 | x | -2 | 448
COc1ccc(N(CC(=O)NC(C)(C)C)C(=O)CCC(=O)Nc2nccs2)cc1 | 1 | -1 | 138
Cc1nn(-c2ccccc2)c(C)c1/C=N/NC(=O)CSc1nnc(SCc2cccc3ccccc23)s1 | 0 | 0 | 240
COC(=O)c1sc(C(C)(C)C)cc1CS(=O)(=O)c1ccccn1 | -2 | -1 | 759
Cc1ccccc1CS(=O)(=O)c1ccc(C(=O)N2CCC(C)CC2)cc1[N+](=O)[O-] | 1 | 97* | 132
COc1c(C)oc2cc(O)ccc2c1=O | 2 | -2 | 395
COc1ccc(OC)c(CCNC(=O)c2ccccc2NC(=O)C2=C(C)OCCS2)c1 | 0 | -9 | 250
O=C(Nc1nc2ccc(C(=O)N3CCCCC3)cc2s1)C1CCCCC1 | 5 | 9 | 264
COc1ccc(C(=O)C2CCN(CC(=O)Nc3ccccc3F)CC2)cc1 | -3 | -5 | 505
Cc1cc(C)c2cc(CN(Cc3ccco3)C(=S)NCC3CCCO3)c(=O)[nH]c2c1 (stereo not given) | -1 | 96* | 360
O=C(CNC(=O)C1(c2ccccc2)CC1)Nc1ccc(F)c(F)c1 | -4 | 0 | i
COc1ccc(C)cc1NC(=O)CSc1nnc(-c2cc(C)[nH]n2)n1N | 0 | -3 | 194
CC1CCc2nc(/C(C#N)=C/c3ccncc3)sc2C1 (stereo not given) | 10 | 98* | 193
CS(=O)(=O)N1CCc2cc(C(=O)Nc3ccc(O)cc3)ccc21 | 1 | 99* | 181
O=C(N/N=C/c1sc(N2CCCCC2)nc1-c1cccs1)C1CC1 | -2 | 39 | 281
CCc1cc(C(=O)N2CCCC(C(=O)c3cccc4ccccc34)C2)n(C)n1 (stereo not given) | 0 | -54 | 546
CCOC(=O)N1CCN(C(=O)COC(=O)Cc2ccc(Cl)cc2)CC1 | 0 | -7 | 245
COC(=O)c1ccc(C(=O)N2CCCC(Nc3ccc(C(C)C)cc3)C2)cc1 (stereo not given) | 4 | 98* | 291
CC1=Nc2ccc(C)cc2/C1=C/c1c(N)n2c(S(=O)(=O)C(C)C)nsc2nc1=O | 2 | x | x
CCN(CCCNC(=O)CCNC(=O)Cn1cnc2ccccc2c1=O)c1cccc(C)c1 | -3 | 99* | 228
CC(=O)Nc1ccc(-c2csc(Nc3ncccn3)n2)cc1 | -2 | -6 | 290
SMILES | N-glyco inh | ALR H2O2 inh | T cell HTS
CCNC(=O)CC1SC(=Nc2ccc(C)c([N+](=O)[O-])c2)N(C)C1=O (stereo not given) | -1 | -10 | 902
COc1cc(/C=N/NC(=O)CCOc2ccccc2C)cc(Br)c1O | 4 | 97* | 160
O=c1cc(CN2CCN(c3ccc(O)cc3)CC2)nc2scc(-c3ccccc3)n12 | -2 | 94* | 354
Cc1cc(C)c(NC(=O)CSc2nc(=O)n(CCN3CCOCC3)c3c2CCCC3)c(C)c1 | 1 | 12 | 223
O=c1cc(O)nc(SCc2ccccc2)n1-c1ccc(Cl)cc1 | 1 | 98* | 330
O=C(NN=C1CCCCC1)c1cc(-c2ccccc2)n[nH]1 | 2 | 56 | 392
COc1cc(/C=C2\SC(=S)N(C(C(=O)O)c3ccccc3)C2=O)ccc1O (stereo not given) | 2 | x | 316
O=C(CSc1nc2ccccc2s1)Nc1ccc2c(c1)oc1ccccc12 | 0 | -5 | 263
N#CNC(=Nc1ccccc1F)SCc1ccc(C(=O)O)cc1 | 2 | 99* | 151
CN1C(=O)NC(c2ccc(O)cc2)C2=C1CN(c1ccc(O)cc1)C2=O (stereo not given) | 2 | 99* | 194
CNC(=S)NNC(=O)c1c(C)nc2cc(C)ccn12 | 3 | 27 | 497
CCOc1ccc(CC(=O)N2CCN=C2SCc2ccc([N+](=O)[O-])cc2)cc1 | 1 | 99* | 212
Fc1ccc(-c2nc3ccc(Cl)cn3c2Cc2cccc(F)c2)cc1 | -4 | x | x
O=C(N/N=C/C=C/c1ccccc1)c1ccncc1 | -1 | -5 | 551
O=C(Cc1ccc(Cl)cc1)Nc1ccc(C(=O)N2CCOCC2)cc1 | 1 | -4 | 806
C[C@@H]1COC(=O)[C@H](Cc2ccc(F)cc2)CC/C=C\C[C@@H](CC(=O)NCCO)C(=O)N1 | 2 | -5 | 60*
Cc1ccc(NC(=O)CSC2=C(C#N)C(c3ccco3)C3=C(CC(C)(C)CC3=O)N2)cc1 (stereo not given) | -2 | 98* | 420
CCCCNC(=O)CS(=O)Cc1nc(-c2cccc(C)c2)oc1C (stereo not given) | -1 | 99* | 258
CCOc1ccc2nc(C)cc(Nc3cccc([N+](=O)[O-])c3)c2c1 | -10 | -1 | 218
O=C(Nc1nnc(-c2ccc(F)cc2)o1)C1CCCN1S(=O)(=O)c1cccs1 (stereo not given) | 0 | -7 | 264
Cc1cc(C)nc(SCc2cc(=O)c(OC(=O)c3ccco3)co2)n1 | -1 | 21 | 241
O=C(CSc1nc2ccccc2c(=O)[nH]1)c1cccs1 | 1 | 15 | 838
COc1cc(/C=N/NC(=O)c2cccc([N+](=O)[O-])c2)ccc1O | 2 | 99* | 486
CS(=O)(=O)c1ccc(-n2nnc3ccccc32)c([N+](=O)[O-])c1 | 6 | -23 | 202
Cc1ccccc1C(=O)N1CCN=C1SCc1ccc([N+](=O)[O-])cc1 | -2 | x | 314
SMILES | N-glyco inh | ALR H2O2 inh | T cell HTS
Cc1ccccc1OCC(=O)Nc1nnc(C2CCCC2)s1 | 0 | -1 | 458
COc1ccc(N2C(=O)CSC2c2cccs2)cc1 (stereo not given) | 0 | 99* | 509
O=C(Cc1ccccc1)NCC(=O)Nc1cccc(Cl)c1 | 1 | -14 | 174
CCCn1c2ccccc2c2nnc(SCCN3CCOCC3)nc21 | -3 | 96* | 292
CN(C)S(=O)(=O)c1ccc(C(=O)N2CCN(S(=O)(=O)c3cccs3)CC2)cc1 | 1 | -4 | 180
NC(Cc1ccccc1)c1csc(Nc2ccc(C(=O)c3ccccc3)cc2)n1 (stereo not given) | -6 | x | x
O=C(NCc1ccc(Cl)cc1)c1ccc(S(=O)(=O)N2CCCCC2)cc1 | -3 | 1 | 626
CCCCn1c(N)c(N(CC(C)C)C(=O)c2ccc(S(=O)(=O)N3CCCCCC3)cc2)c(=O)[nH]c1=O | 1 | x | 427
COc1ccc(S(=O)(=O)Nc2ccc(O)c3ccccc23)cc1 | 4 | 89* | 359
CN1OC[C@@H]2CN[C@H](c3cccc(Oc4ccccc4)c3)C[C@@H]21 | 0 | x | x
O=C(CSc1ncnc2c1oc1ccccc12)Nc1nc2ccccc2s1 | -1 | 96* | i
CC(=O)c1cc(CN2CCC(C(=O)Nc3ccc(-n4nc(C)cc4C)cc3)CC2)cs1 | -5 | -9 | 461
CC(Nc1ccc(Cl)cc1)c1cc(Cl)ccc1O (stereo not given) | 0 | 99* | 566
Cc1cccc(-n2c(C)n[nH]c2=S)c1C | 1 | 77* | 648
COCCn1nnnc1C(CC(C)C)N1CCN(c2cccc(OC)c2)CC1 (stereo not given) | 0 | x | x
N#Cc1ccccc1Cn1c(=O)n(-c2ccc(CC(=O)NCc3ccco3)cc2)c(=O)c2sccc21 | 1 | -2 | 634
